Measured values of several laboratories.
Each line is one published result; the experiments were not run side by side.
CSF1R: Macrophage colony-stimulating factor 1 receptor (CSF1R, Homo sapiens, UniProt P07333)
CSF1R Y969C: Macrophage colony-stimulating factor 1 receptor (CSF1R, Homo sapiens, UniProt P07333, Y969C)
CSF1R autoinhibited: Macrophage colony-stimulating factor 1 receptor, autoinhibited (CSF1R, Homo sapiens, UniProt P07333)

| Compound | target | test | setting | endpoint | value |
| --- | --- | --- | --- | --- | --- |
| Cc1cc(NC(=O)c2cccc3cc(-c4cccc5[nH]nc(N)c45)ccc23)ccc1F | CSF1R | enzyme activity, inhibitor | 0.1 µM | activity vs control | 7% |
| Cc1c(NC(=O)c2cc(C(N)=O)nc3cc(F)ccc23)c(C(F)(F)F)nn1Cc1ccc(C#N)cc1 | CSF1R | cell-free assay, competition with immobilised ligand | 1 µM | remaining binding | 83% |
| CNC(=O)c1cc2c(Oc3ccc(NC(=O)C4(C(=O)Nc5ccc(F)cc5)CC4)cc3)ccnc2cc1OC | CSF1R Y969C | enzyme activity, inhibitor, radiometric | 1 µM | inhibition | 77% |
| CCS(=O)(=O)c1cc2cc(C[C@@](O)(CC(C)(C)c3ccc(F)cc3C(N)=O)C(F)(F)F)[nH]c2cn1 | CSF1R autoinhibited | cell-free assay, competition with immobilised ligand | 1 µM | remaining binding | 94% |
| CCN(CC)CCNC(=O)c1c(C)[nH]c(/C=C2\C(=O)Nc3ccc(F)cc32)c1C | CSF1R | cell-free assay | 0.3 µM | inhibition | 98% |
| N[C@@H]1CCN(c2nccc(-c3cnn4ncccc34)n2)C1 | CSF1R autoinhibited | binding | 1 µM | remaining binding | 100% |
| COc1cc(-c2cn(C3CCc4c(F)cccc4N(CC(F)(F)F)C3=O)nn2)ccc1-n1cnc(C)c1 (stereo not shown) | CSF1R autoinhibited | cell-free assay, competition with immobilised ligand | 1 µM | remaining binding | 100% |
| Cc1cnc(NC2CCOCC2)nc1-n1cnc(C(=O)NC(CN)c2cc(F)cc(Cl)c2)c1 (stereo not shown) | CSF1R Y969C | enzyme activity, inhibitor, radiometric | 1 µM | remaining activity | 101% |
| CCCOc1ccc([C@H]2[C@H](C(=O)O)[C@@H](c3ccc4c(c3)OCO4)CN2CC(=O)Nc2c(CC)cccc2CC)cc1 | CSF1R autoinhibited | cell-free assay, competition with immobilised ligand | 1 µM | remaining binding | 61% |
| CC(C)(C)c1nc2c(s1)c1nc(N)ncc1c1ccc(NS(=O)(=O)c3c(F)cccc3F)c(F)c12 | CSF1R | enzyme activity, inhibitor, radiometric | 1 µM | remaining activity | 109% |
| CN(C)C1CCN(CC#Cc2nn(C3CCCC3)c3nc(NCc4ccccc4)ncc23)C1 (stereo not shown) | CSF1R | enzyme activity, inhibitor, FRET | 10 µM | inhibition | 107% |
| Cc1sc(C(=O)NC2COC2)cc1-n1cc(NC(=O)Nc2c(F)cccc2Cl)cn1 | CSF1R | enzyme activity, inhibitor | 10 µM | remaining activity | 103% |
| C[C@@H]1CN(c2cc(-c3nn(C)c4ccc(OC5(C)CC5)cc34)ncn2)C[C@H](C)O1 | CSF1R autoinhibited | cell-free assay, competition with immobilised ligand | 1 µM | remaining binding | 55% |
| COc1cc2ncnc(Nc3ccc(Oc4ccccc4)cc3C)c2cc1OC | CSF1R | enzyme activity, inhibitor | 1 µM | inhibition | 24% |
| COc1ccc2cc(OCC3(C(=O)O)CN(C(=O)c4ccc(F)cc4)C3)ccc2c1 | CSF1R | cell-free assay, competition with immobilised ligand | 1 µM | remaining binding | 100% |
| Nc1ncnc2occ(-c3ccc(NC(=O)Nc4cc(C(F)(F)F)ccc4F)cc3)c12 | CSF1R autoinhibited | cell-free assay | 20 µM | remaining signal | 0.95% |
| COc1cc2nccc(Oc3ccc(NC(=O)c4c5n(n(-c6ccc(F)cc6)c4=O)CCCC5)cc3)c2cc1OC | CSF1R | enzyme activity, inhibitor | 0.1 µM | inhibition | 38% |

| Compound | target | test | setting | endpoint | value |
| --- | --- | --- | --- | --- | --- |
| c1cnn2ncc(-c3ccnc(N4CCC45COC5)n3)c2c1 | CSF1R | binding | 1 µM | remaining binding | 100% |
| C=CC(=O)Nc1cc(Nc2nccc(Nc3cc(Cl)c(F)cc3C(C)(C)O)n2)c(OC)cc1N1CC[C@@H](N(C)C)C1 | CSF1R | enzyme activity, inhibitor | 1 µM | inhibition | 13% |
| Oc1cccc(-c2nc(N3CCOCC3)c3oc4ncccc4c3n2)c1 | CSF1R | cell-free assay | 0.5 µM | remaining signal | 108% |
| Cc1ccc(NC(=O)c2ccc(C)c(C(F)(F)F)c2)cc1C#Cc1nn(C2CCC(O)CC2)c2ncnc(N)c12 (stereo not shown) | CSF1R | cell-free assay | 10 µM | remaining signal | 4% |
| N#CCCc1ccc2c(c1)-c1[nH]c3ccc([N+](=O)[O-])cc3c1CC(=O)N2 | CSF1R | cell-free assay | 0.5 µM | remaining signal | 43.4% |
| CCCOc1ccc(OC)c(F)c1C(=O)c1ccc(C(=O)N[C@@H]2CNC[C@H]2NC(=O)c2ccc3[nH]ncc3c2)cc1 | CSF1R Y969C | enzyme activity, inhibitor | 10 µM | remaining activity | 57% |
| Oc1ccc(-c2nc(-c3ccncc3)c(-c3ccc(F)cc3)[nH]2)cc1 | CSF1R | cell-free assay | 0.5 µM | remaining signal | 96.9% |
| CC(=O)C1=C(C)N(c2cccc(C(F)(F)F)c2)C(=O)N[C@@H]1c1ccc(C#N)nc1 | CSF1R | cell-free assay, competition with immobilised ligand | 1 µM | remaining binding | 99.4% |
| CN(c1nccc(-c2cnn3ncccc23)n1)C1CC1 | CSF1R | binding | 1 µM | remaining binding | 88% |
| Cc1ccc(C(=O)NCc2ccsc2)cc1C#Cc1cn(C(C)C)c2ncnc(N)c12 | CSF1R | enzyme activity, inhibitor | 1 µM | activity vs control | 8% |
| O=C(CSc1nc2nccnc2c(=O)n1CCc1ccccc1)Nc1nccs1 | CSF1R | enzyme activity, inhibitor | 10 µM | inhibition | 13% |
| CC(C)(O)[C@H]1CC[C@H](Nc2ccc3ncc(-c4cccc(C(F)(F)F)c4)n3n2)CC1 | CSF1R | enzyme activity, inhibitor | 1 µM | remaining activity | 89.7% |
| CC/C(=N\NC(=O)NCc1cccc(O)c1)c1ccc(O)c(C)c1O | CSF1R | enzyme activity, inhibitor | 0.1 µM | inhibition | -4.4% |
| C[C@@H]1CCN(c2nccc(-c3cnn4ncccc34)n2)C1 | CSF1R | binding | 1 µM | remaining binding | 100% |
| O=C1NC(=O)c2cc(Nc3ccc(F)cc3)c(Nc3ccc(F)cc3)cc21 | CSF1R | cell-free assay | 0.5 µM | remaining signal | 104% |
| CN(CCCC(F)(F)F)c1nccc(-c2cnn3ncccc23)n1 | CSF1R autoinhibited | binding | 1 µM | remaining binding | 100% |
| FC(F)(F)c1ccc2c(c1)nc(-c1cccnc1)n2C1CC1 | CSF1R autoinhibited | cell-free assay, competition with immobilised ligand | 1 µM | remaining binding | 89% |
